Bioassay records as filed in PubChem.
A selection: hits, their analogues and other compounds. The true share with any hit is near 2.3%.
PAX8 inh HTS – inhibitors of PAX8 transcriptional activity in RMG-I cells | RMG-I TPO-luciferase reporter, SteadyGlo, 24 h | inhibition, % at 12.6 µM | hit rate 1.2% among 360,000 | AID 652154;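 active = mean replicate inhibition at least 60% with every replicate also reaching 60%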;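 note: luciferase light reporting Pax8 driven TPO promoter activity; plate controls were median of neutral control wells for no effect and mitoxantrone controls for full effect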
FN deposition inh – fibronectin deposition inhibition | AH1F fibroblasts, Alexa488-fibronectin deposition fluorescence, overnight | inhibition, % at 12.6 µM | hit rate 0.086% among 350,000 | AID 743247;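 active = mean inhibition across replicates of 30% or more, regardless of how many single replicates reach that level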;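 note: positive control wells lacked labelled fibronectin entirely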
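Assay system: AH1F fibroblasts assembling fluorescent fibronectin matrix; Amount: 10000 AH1F cells per well; Buffer or medium: DMEM, 2% serum; Probe or stimulus: Alexa488-fibronectin, 24 nM final in well; Doses: single compound dose, delivered by pin transfer; Incubation: 1 h adhesion, overnight exposure; Measured by: fluorescence 485/525 nm; Read-out: fibronectin deposition inhibition.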
PGC1a acetyl inh – PGC1a acetylation modulation, inhibitor mode; U2OS PGC1a acetylation, AlphaScreen anti-acetyl-lysine; with virally co-expressed GCN5 acetyltransferase; inhibition, % at 15.6 µM; hit rate 0.17% among 350,000; AID 651687;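 active = every replicate shows inhibition of at least 40%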;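 note: 0% = neutral control wells and 100% = positive control wells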
CFTR F508del cor – CFTR F508del correction in bronchial cells. CFBE cells, YFP halide quenching; stimulated with forskolin plus potentiator P3; % fluorescence drop versus neutral controls. activity (quench increase), % at 7.58 µM. hit rate 0.36% among 350,000;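 active = mean added fluorescence quench of at least 8% versus neutral control, with both replicates also reaching 8%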;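 note: cells transiently co-express mutant CFTR-F508del with the halide-sensitive YFP; corrector assay measuring rescue of mutant channel to the surface after 24 h compound exposure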
EWS-Fli inh – inhibitors of EWS/Fli oncoprotein transcriptional activity. hit rate 0.67% among 350,000. inhibition, % at 12.6 µM. AID 651661. A673 NR0B1-luciferase reporter, viability-normalised;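 active = mean inhibition of at least 50% after viability correction, with every replicate also passing that limit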;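 note: firefly luciferase signal divided by Alamar Blue viability fluorescence both relative to DMSO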
Env fusion inh – HIV envelope-mediated fusion inhibition | hit rate 1.1% among 360,000 | inhibition, % at 12.3 µM | HeLa-JRFL Env/CEM21 cell fusion, luciferase | AID 651610;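 active = mean replicate inhibition score of at least 50 and every replicate individually at or above 50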;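 note: 0% = plate neutral controls and 100% = maraviroc near 300 nM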
Active calls of the source: *; [ ] = remark or other dose.

How did CNC(=O)COC(=O)c1ccccc1C(=O)c1ccc(Cl)c([N+](=O)[O-])c1 do in these assays?
PAX8 inh HTS: 31; FN deposition inh: 15; PGC1a acetyl inh: -47; CFTR F508del cor: -1; EWS-Fli inh: 3; Env fusion inh: 22

Results for Cc1ccc(N(CC(=O)NCc2ccco2)S(=O)(=O)c2ccccc2)cc1 ?
PAX8 inh HTS: -4; FN deposition inh: 30*; PGC1a acetyl inh: -33; Env fusion inh: -45

Results for CC(C)n1cc(/C=C/c2cc[n+](C)cc2)c2ccccc21 ?
PAX8 inh HTS: 83*; FN deposition inh: -96; PGC1a acetyl inh: 8; CFTR F508del cor: 9.2*; EWS-Fli inh: 9; Env fusion inh: 72*

How did C[C@H](NC(=O)C[C@@H]1C[C@@H]2c3cc(NC(=O)NC4CCCCC4)ccc3O[C@@H]2[C@H](CO)O1)c1ccccc1 do in these assays?
PAX8 inh HTS: -15; PGC1a acetyl inh: 7; CFTR F508del cor: -2; EWS-Fli inh: 0; Env fusion inh: 0[16.7 µM]

Results for COc1ccc(S(=O)(=O)N(C)C[C@H]2OCCCC[C@H](C)Oc3ccc(NS(C)(=O)=O)cc3C(=O)N([C@H](C)CO)C[C@@H]2C)cc1 ?
PAX8 inh HTS: -9; PGC1a acetyl inh: -10; CFTR F508del cor: 0; EWS-Fli inh: 0; Env fusion inh: 26[16.7 µM]

What do the screens show for `N#C[C@H]1[C@@H](c2ccc(C#Cc3ccc(F)cc3)cc2)[C@H](CO)N1C(=O)Nc1ccc(F)cc1`?
PAX8 inh HTS: 94*; FN deposition inh: 16; PGC1a acetyl inh: 6; CFTR F508del cor: 1; EWS-Fli inh: 17; Env fusion inh: 0[16.7 µM]

What do the screens show for `CC(C)C#Cc1ccc2c(c1)O[C@@H](CN(C)C(=O)C1CCCCC1)[C@H](C)CN([C@@H](C)CO)S2(=O)=O`?
PGC1a acetyl inh: 1; CFTR F508del cor: -2; EWS-Fli inh: 28; Env fusion inh: 36[16.7 µM]

How did CCN1[C@@H]2c3ccc(-c4ccccc4OC)c(=O)n3C[C@@H]2[C@@H](CO)[C@@H]1C(=O)NCCCN(C)C do in these assays?
PAX8 inh HTS: -18; CFTR F508del cor: 2; EWS-Fli inh: -11

What do the screens show for `Cc1cc(Nc2cc(C(F)(F)F)cc(C(F)(F)F)c2)cc(=O)n1-c1cc(C(F)(F)F)cc(C(F)(F)F)c1`?
PAX8 inh HTS: -34; FN deposition inh: -3; CFTR F508del cor: -2; EWS-Fli inh: 3; Env fusion inh: 31

What do the screens show for `C[C@@H]1CN([C@@H](C)CO)C(=O)Cc2cc(NS(C)(=O)=O)ccc2O[C@H]1CN(C)Cc1ccncc1`?
PAX8 inh HTS: -8; PGC1a acetyl inh: 2; CFTR F508del cor: -2; EWS-Fli inh: 1; Env fusion inh: -7[16.7 µM]

What do the screens show for `C[C@H]1CN([C@@H](C)CO)C(=O)Cc2cc(NC(=O)Nc3ccc(C(F)(F)F)cc3)ccc2O[C@H]1CN(C)S(=O)(=O)c1cn(C)cn1`?
PAX8 inh HTS: 38; FN deposition inh: 2; PGC1a acetyl inh: -5; CFTR F508del cor: 2; EWS-Fli inh: 54*; Env fusion inh: 15[16.7 µM]

How did CC(C)C#Cc1ccc2c(c1)O[C@H](CN(C)C(=O)c1cccc(F)c1)[C@H](C)CN([C@@H](C)CO)S2(=O)=O do in these assays?
PGC1a acetyl inh: -10; CFTR F508del cor: -1; EWS-Fli inh: 3; Env fusion inh: 17[16.7 µM]

How did Cc1cccc(-n2ncc3c(N4CCOCC4)ncnc32)c1 do in these assays?
PAX8 inh HTS: 47; FN deposition inh: -7; PGC1a acetyl inh: 7; CFTR F508del cor: 1; EWS-Fli inh: 68*; Env fusion inh: -18

How did Cc1cccc(N2CCN(C(=O)C3CCN(c4nnc(-n5cccc5)s4)CC3)CC2C)c1 (stereo not drawn) do in these assays?
PAX8 inh HTS: -5; FN deposition inh: 5; PGC1a acetyl inh: 18; CFTR F508del cor: 0; EWS-Fli inh: 3; Env fusion inh: -4

What do the screens show for `Cc1ccccc1S(=O)(=O)N1C[C@@H]2C(C(=O)C[C@@H]3C(=O)N(C)C(=O)[C@@H]32)[C@@H]1c1ccc(Cl)cc1` (stereo partly drawn)?
PAX8 inh HTS: -14; FN deposition inh: -4; CFTR F508del cor: -2; EWS-Fli inh: 1; Env fusion inh: 61*

What do the screens show for `COc1ccc(-c2ccc(/C=N/NC(=O)Cc3nnc(N)s3)o2)cc1Cl`?
PAX8 inh HTS: -21; FN deposition inh: -6; PGC1a acetyl inh: 57*; CFTR F508del cor: 0; EWS-Fli inh: 2; Env fusion inh: -4

How did COc1ccc(Cc2c(-c3ccc(OC)c(OC)c3)nc3c(C)cc(Br)cn23)c(C)c1 do in these assays?
PAX8 inh HTS: 66*; FN deposition inh: -2; PGC1a acetyl inh: 2; CFTR F508del cor: 2; EWS-Fli inh: 8; Env fusion inh: -27

What do the screens show for `CNC[C@@H]1OCCCC[C@H](C)Oc2ccc(NC(=O)CCC(F)(F)F)cc2C(=O)N([C@H](C)CO)C[C@H]1C`?
PAX8 inh HTS: -19; PGC1a acetyl inh: 9; CFTR F508del cor: 1; EWS-Fli inh: 0; Env fusion inh: 16[16.7 µM]

How did C[C@H]1CN([C@@H](C)CO)C(=O)CCCn2nncc2CO[C@@H]1CN(C)S(=O)(=O)c1ccccc1F do in these assays?
PAX8 inh HTS: 3; FN deposition inh: 2; PGC1a acetyl inh: -2; CFTR F508del cor: 1; EWS-Fli inh: -5

How did O=C(O)c1ccccc1CN1C[C@H]2O[C@H](CNS(=O)(=O)c3ccc(Cl)cc3)CC[C@H]21 do in these assays?
PAX8 inh HTS: 6; PGC1a acetyl inh: 0; CFTR F508del cor: 1; EWS-Fli inh: 8; Env fusion inh: -23[16.7 µM]

How did COc1ccc(/C=C/c2c(-c3cccc(C)c3)oc3ccc(N4CCOCC4)cc23)cc1 do in these assays?
PAX8 inh HTS: 4; FN deposition inh: -14; PGC1a acetyl inh: -5; CFTR F508del cor: -1; EWS-Fli inh: 6; Env fusion inh: 36

How did C=CCSc1nnc(NC(=O)C2CC(=O)N(c3ccc4c(c3)OCCO4)C2)s1 (stereo not drawn) do in these assays?
PAX8 inh HTS: 81*; FN deposition inh: -4; PGC1a acetyl inh: 2; CFTR F508del cor: 1; EWS-Fli inh: 11; Env fusion inh: inactive

How did O=C1C(Nc2ccc(O)cc2)=C/C(=N/S(=O)(=O)c2cccs2)c2ccccc21 do in these assays?
PAX8 inh HTS: 101*; FN deposition inh: 17; CFTR F508del cor: -2; EWS-Fli inh: 25; Env fusion inh: 95*

Results for CC1CN(S(=O)(=O)c2ccc(C(=O)Nc3ccccc3F)cc2)CC(C)O1 (stereo not drawn) ?
PAX8 inh HTS: 8; FN deposition inh: -7; PGC1a acetyl inh: 8; CFTR F508del cor: 9.1*; EWS-Fli inh: 7

Results for CO[C@H]1CN(C)C(=O)c2ccc(NC(=O)Nc3c(C)noc3C)cc2OC[C@H](C)N(C)C[C@H]1C ?
PGC1a acetyl inh: 4; CFTR F508del cor: 0; EWS-Fli inh: -3; Env fusion inh: 3[16.7 µM]

How did O=C([C@H]1[C@H](CO)[C@H]2Cn3c(cccc3=O)[C@@H]1N2C(=O)CC1CC1)N1CCCCC1 do in these assays?
EWS-Fli inh: -3

How did COc1ccc(S(=O)(=O)N(C)C[C@H]2OCCCC[C@@H](C)Oc3ccc(NS(=O)(=O)c4ccccc4)cc3C(=O)N([C@@H](C)CO)C[C@H]2C)cc1 do in these assays?
PAX8 inh HTS: 41; FN deposition inh: -13; PGC1a acetyl inh: -14; CFTR F508del cor: 2; EWS-Fli inh: 10; Env fusion inh: -11[16.7 µM]

Results for Cc1ccn2cc(-c3cc4ccccc4oc3=O)nc2c1 ?
PAX8 inh HTS: -98; FN deposition inh: -11; CFTR F508del cor: -2; EWS-Fli inh: 68*; Env fusion inh: 12
